One assay is filed under the species Homo sapiens. Briefly: Inhibition of PHK (unknown origin) at 10 uM incubated for 30 mins in presence of [gamma-33P]ATP by multidrop micro reagent based assay relative to control; values are per cent of control.
Assay [1] deals with Serine/threonine-protein kinase 26 (Homo sapiens) (UniProt Q9P289). Briefly: Inhibition of MST4 (unknown origin) at 10 uM incubated for 30 mins in presence of [gamma-33P]ATP by multidrop micro reagent based assay relative to control. The method in brief: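 Single-concentration screen across a panel of 85 protein kinases. Activity is expressed as a percentage of control incubations run without inhibitor.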
Sequence of Serine/threonine-protein kinase 26 (Homo sapiens) (Q9P289 2-416 limits assumed): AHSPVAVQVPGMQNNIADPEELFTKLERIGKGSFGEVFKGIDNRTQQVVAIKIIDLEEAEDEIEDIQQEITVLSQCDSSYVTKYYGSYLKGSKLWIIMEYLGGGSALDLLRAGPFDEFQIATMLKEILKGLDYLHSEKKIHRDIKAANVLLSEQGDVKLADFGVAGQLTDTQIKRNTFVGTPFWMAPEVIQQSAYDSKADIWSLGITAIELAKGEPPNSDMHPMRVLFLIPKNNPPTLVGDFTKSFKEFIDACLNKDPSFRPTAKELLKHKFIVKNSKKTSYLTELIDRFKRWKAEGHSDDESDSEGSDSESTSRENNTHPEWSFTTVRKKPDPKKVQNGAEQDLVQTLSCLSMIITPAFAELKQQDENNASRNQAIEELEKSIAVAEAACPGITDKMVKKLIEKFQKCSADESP

In assay [2] the target is Mitogen-activated protein kinase 13 (Homo sapiens) (UniProt O15264). In words: Residual activity of p38delta MAPK (unknown origin) at 10 uM incubated for 30 mins in presence of [gamma-33P]ATP by multidrop micro reagent based assay relative to control.
Sequence of Mitogen-activated protein kinase 13 (Homo sapiens) (O15264 whole entry): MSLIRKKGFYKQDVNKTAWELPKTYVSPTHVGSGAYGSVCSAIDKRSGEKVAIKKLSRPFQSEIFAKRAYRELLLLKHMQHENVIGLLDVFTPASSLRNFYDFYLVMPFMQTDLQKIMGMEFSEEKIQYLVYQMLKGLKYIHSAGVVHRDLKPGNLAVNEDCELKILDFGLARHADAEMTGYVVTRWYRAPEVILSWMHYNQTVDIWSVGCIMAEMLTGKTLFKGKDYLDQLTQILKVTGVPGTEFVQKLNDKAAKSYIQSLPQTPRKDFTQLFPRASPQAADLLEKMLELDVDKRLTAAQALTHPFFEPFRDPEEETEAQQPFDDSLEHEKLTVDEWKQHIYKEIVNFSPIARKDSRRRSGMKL
In assay [3] the target is T1, Serine/threonine-protein kinase Sgk1 (Homo sapiens) (UniProt O00141).
T1 sequence (whole entry): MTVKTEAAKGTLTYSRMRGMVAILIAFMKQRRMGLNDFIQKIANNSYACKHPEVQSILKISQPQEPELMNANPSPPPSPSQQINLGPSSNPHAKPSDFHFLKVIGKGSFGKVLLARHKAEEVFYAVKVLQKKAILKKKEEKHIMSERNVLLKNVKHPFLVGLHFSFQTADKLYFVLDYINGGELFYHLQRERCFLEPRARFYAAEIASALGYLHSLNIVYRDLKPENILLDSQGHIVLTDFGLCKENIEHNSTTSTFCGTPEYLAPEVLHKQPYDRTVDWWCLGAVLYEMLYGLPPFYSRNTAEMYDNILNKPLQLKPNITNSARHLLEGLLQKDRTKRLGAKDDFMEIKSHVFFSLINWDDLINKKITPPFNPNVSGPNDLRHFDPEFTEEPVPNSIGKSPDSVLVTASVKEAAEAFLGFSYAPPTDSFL
In words: Residual activity of SGK1 (unknown origin) at 10 uM incubated for 30 mins in presence of [gamma-33P]ATP by multidrop micro reagent based assay relative to control.

For assay [4], the target named is Serine/threonine-protein kinase pim-1 (Homo sapiens) (UniProt P11309). In words: Inhibition of PIM1 (unknown origin) at 10 uM incubated for 30 mins in presence of [gamma-33P]ATP by multidrop micro reagent based assay relative to control; values are per cent of control.
Sequence of Serine/threonine-protein kinase pim-1 (Homo sapiens) (P11309 whole entry, looked up): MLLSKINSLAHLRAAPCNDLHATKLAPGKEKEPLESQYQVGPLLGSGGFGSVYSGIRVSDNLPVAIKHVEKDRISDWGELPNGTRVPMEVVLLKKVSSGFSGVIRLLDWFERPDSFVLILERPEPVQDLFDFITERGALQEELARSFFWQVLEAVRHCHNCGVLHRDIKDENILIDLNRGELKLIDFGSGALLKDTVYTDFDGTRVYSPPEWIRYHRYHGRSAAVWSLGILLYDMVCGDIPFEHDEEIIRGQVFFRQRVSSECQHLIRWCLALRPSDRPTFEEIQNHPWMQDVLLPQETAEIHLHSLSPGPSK
Assay [5] addresses T2, MAP kinase-activated protein kinase 5 (Homo sapiens) (UniProt Q8IW41).
T2 sequence (whole entry): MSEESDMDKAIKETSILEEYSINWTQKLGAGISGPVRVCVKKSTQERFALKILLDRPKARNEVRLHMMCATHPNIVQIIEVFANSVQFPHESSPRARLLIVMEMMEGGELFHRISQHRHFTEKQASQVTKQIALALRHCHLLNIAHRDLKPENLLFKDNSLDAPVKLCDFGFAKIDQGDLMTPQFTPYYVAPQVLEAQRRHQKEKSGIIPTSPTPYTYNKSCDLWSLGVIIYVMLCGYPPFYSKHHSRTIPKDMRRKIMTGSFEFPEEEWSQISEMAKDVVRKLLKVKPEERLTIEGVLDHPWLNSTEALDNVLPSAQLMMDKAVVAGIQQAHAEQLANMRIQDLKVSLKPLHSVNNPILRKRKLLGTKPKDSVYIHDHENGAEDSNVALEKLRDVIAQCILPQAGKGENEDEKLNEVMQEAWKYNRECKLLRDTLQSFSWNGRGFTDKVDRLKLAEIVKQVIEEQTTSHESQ
In words: Inhibition of PRAK (unknown origin) at 10 uM incubated for 30 mins in presence of [gamma-33P]ATP by multidrop micro reagent based assay relative to control; values are per cent of control.

The target in assay [6] is Mitogen-activated protein kinase 3 (Homo sapiens) (UniProt P27361). Briefly: Inhibition of ERK1 (unknown origin) at 10 uM incubated for 30 mins in presence of [gamma-33P]ATP by multidrop micro reagent based assay relative to control; values are per cent of control.
Sequence of Mitogen-activated protein kinase 3 (Homo sapiens) (P27361 whole entry): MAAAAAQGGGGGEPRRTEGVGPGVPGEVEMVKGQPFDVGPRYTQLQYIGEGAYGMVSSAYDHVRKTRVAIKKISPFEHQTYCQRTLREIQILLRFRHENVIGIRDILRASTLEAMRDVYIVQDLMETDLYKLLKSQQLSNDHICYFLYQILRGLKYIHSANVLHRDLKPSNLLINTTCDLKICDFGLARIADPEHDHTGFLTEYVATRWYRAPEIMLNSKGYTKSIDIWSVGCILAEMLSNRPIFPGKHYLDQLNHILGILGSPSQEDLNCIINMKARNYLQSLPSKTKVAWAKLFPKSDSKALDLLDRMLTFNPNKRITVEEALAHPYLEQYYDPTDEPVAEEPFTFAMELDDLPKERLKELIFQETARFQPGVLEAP
The target in assay [7] is Casein kinase 2 (Homo sapiens) (UniProt P67870+P68400+P19784+Q8NEV1). Briefly: Inhibition of CK2 (unknown origin) at 1 uM incubated for 30 mins in presence of [gamma-33P]ATP by multidrop micro reagent based assay relative to control; values are per cent of control.
Assay [8] deals with Misshapen-like kinase 1 (Homo sapiens) (UniProt Q8N4C8). In words: Inhibition of MINK1 (unknown origin) at 10 uM incubated for 30 mins in presence of [gamma-33P]ATP by multidrop micro reagent based assay relative to control; values are per cent of control.
Sequence of Misshapen-like kinase 1 (Homo sapiens) (Q8N4C8 whole entry, looked up): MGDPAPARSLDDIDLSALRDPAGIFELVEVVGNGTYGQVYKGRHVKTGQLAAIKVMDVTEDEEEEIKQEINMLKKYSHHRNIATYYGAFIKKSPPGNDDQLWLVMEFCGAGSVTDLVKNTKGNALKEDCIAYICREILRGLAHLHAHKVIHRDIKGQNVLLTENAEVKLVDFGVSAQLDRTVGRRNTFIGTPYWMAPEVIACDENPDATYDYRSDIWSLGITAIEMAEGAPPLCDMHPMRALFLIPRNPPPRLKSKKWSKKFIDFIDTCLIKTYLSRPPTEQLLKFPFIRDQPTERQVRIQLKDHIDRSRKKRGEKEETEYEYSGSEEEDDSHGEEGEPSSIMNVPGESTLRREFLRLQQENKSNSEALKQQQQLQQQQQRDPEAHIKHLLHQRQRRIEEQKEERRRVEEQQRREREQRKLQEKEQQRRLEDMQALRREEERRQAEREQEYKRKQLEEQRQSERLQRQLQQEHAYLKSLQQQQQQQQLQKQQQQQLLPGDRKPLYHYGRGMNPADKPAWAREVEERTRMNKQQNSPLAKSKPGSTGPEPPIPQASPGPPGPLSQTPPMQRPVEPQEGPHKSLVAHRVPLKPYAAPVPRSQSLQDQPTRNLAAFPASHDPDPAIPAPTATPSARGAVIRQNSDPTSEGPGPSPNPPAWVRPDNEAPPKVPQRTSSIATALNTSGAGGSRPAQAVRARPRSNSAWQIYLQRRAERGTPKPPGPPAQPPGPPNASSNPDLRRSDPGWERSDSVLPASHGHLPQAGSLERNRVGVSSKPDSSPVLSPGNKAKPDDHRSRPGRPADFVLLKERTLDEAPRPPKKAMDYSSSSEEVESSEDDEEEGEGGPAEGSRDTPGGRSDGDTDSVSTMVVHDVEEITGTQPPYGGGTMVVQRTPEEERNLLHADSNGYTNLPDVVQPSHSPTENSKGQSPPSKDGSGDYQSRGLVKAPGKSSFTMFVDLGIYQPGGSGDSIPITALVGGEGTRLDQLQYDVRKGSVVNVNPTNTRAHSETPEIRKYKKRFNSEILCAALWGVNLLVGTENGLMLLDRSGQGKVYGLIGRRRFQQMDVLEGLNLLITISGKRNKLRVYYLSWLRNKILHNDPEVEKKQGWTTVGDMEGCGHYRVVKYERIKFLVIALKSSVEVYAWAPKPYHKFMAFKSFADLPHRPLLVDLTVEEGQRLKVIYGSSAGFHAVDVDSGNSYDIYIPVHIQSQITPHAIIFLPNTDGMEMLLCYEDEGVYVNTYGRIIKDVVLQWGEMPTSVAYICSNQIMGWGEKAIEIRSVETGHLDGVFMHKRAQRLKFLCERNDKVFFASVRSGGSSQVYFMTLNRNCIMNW
The target of assay [9] is T3, Mitogen-activated protein kinase 15 (Homo sapiens) (UniProt Q8TD08).
T3 sequence (whole entry): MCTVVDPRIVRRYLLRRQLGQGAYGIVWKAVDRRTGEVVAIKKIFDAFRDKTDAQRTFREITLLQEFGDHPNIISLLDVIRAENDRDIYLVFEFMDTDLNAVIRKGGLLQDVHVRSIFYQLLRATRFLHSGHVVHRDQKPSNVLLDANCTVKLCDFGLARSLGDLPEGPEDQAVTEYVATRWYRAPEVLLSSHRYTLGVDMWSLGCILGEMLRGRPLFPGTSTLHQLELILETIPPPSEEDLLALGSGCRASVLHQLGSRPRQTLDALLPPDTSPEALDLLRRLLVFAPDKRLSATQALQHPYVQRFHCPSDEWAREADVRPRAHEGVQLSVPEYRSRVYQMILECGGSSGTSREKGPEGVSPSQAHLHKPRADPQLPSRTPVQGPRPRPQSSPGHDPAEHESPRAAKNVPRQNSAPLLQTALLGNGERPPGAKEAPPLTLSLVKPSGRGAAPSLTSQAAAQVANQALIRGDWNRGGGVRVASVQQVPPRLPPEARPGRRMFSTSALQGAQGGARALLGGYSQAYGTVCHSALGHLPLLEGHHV
In words: Inhibition of ERK8 (unknown origin) at 10 uM incubated for 30 mins in presence of [gamma-33P]ATP by multidrop micro reagent based assay relative to control.

Assay [10] concerns the target Dual specificity tyrosine-phosphorylation-regulated kinase 1A (Homo sapiens) (UniProt Q13627). Briefly: Inhibition of DYRK1A (unknown origin) at 1 uM incubated for 30 mins in presence of [gamma-33P]ATP by multidrop micro reagent based assay relative to control; values are per cent of control.
The target in assay [11] is Leucine-rich repeat serine/threonine-protein kinase 2 (Mus musculus) (UniProt Q5S006). In words: Inhibition of LRRK2 in mouse Swiss-3T3 cells at 10 uM using Nictide as substrate by immunoblot analysis. In kind it is cell-based.
The target of assay [12] is Homeodomain-interacting protein kinase 2 (Homo sapiens) (UniProt Q9H2X6). Briefly: Inhibition of HIPK2 (unknown origin) at 1 uM incubated for 30 mins in presence of [gamma-33P]ATP by multidrop micro reagent based assay relative to control; values are per cent of control.
Sequence of Homeodomain-interacting protein kinase 2 (Homo sapiens) (Q9H2X6 whole entry, looked up): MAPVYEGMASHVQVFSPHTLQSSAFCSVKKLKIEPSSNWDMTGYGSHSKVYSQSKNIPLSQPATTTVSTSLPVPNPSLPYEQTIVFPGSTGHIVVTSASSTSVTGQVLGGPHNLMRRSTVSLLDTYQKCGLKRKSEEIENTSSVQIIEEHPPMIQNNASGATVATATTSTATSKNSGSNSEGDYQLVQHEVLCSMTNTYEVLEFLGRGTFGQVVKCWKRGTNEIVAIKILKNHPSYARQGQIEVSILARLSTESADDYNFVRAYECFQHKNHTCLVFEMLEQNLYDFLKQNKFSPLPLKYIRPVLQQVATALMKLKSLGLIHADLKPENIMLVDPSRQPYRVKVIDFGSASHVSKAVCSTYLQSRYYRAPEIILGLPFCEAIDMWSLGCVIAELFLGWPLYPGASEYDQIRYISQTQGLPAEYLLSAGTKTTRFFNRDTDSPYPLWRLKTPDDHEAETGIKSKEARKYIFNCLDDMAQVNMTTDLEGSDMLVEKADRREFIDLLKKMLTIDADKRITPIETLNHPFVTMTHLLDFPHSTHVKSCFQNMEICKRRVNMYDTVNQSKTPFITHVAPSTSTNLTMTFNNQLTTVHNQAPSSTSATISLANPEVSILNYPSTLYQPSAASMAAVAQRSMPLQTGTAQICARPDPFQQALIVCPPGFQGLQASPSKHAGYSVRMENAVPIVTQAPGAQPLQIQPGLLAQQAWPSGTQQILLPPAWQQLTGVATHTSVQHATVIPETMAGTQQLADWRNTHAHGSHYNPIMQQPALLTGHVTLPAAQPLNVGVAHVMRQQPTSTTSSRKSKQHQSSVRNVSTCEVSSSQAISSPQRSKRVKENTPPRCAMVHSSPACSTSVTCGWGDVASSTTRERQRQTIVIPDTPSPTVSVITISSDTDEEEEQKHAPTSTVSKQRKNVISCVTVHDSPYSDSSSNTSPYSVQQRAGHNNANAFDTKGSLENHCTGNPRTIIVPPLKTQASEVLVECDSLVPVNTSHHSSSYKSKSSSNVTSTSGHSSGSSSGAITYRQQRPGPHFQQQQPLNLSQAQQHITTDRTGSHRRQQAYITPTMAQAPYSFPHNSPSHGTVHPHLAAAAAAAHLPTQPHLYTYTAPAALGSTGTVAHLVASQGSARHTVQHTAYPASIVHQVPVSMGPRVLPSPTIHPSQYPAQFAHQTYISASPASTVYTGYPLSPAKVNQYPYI

By inhibition is commonly meant how much of the control response was suppressed.

Molecules are shown by their SMILES. Calls of active or inactive are those of the source. The rule behind the calls is not given here.

With `C[C@@H](N)[C@H]1CC[C@H](C(=O)Nc2ccncc2)CC1`, the residual activity in the assay filed under Homo sapiens amounted to 79%; in assay [2] it was 86%; in assay [3] it was 50%; in assay [4] it was 94%; in assay [5], 88%; in assay [6] it was 92%. The inhibition in assay [1] was 67%.
With `Cc1cncc2cccc(S(=O)(=O)N3CCCNC[C@@H]3C)c12`, the residual activity in [7] turned out to be 84%.
On to `O=S(=O)(c1cccc2cnccc12)N1CCCNCC1` [FASUDIL], for which the residual activity in assay [8] worked out at 54%; in the assay filed under Homo sapiens, 46%; in [3] it was 69%; in assay [4] it was 84%. Also, the inhibition in assay [9] was 68%.
Regarding `CC1=C(C(=O)Nc2cc3cn[nH]c3cc2F)C(c2ccc(C(F)(F)F)cc2)CC(=O)N1` (configuration not stated), the residual activity is 98% in assay [10], 104% in assay [12] and 82% in [7]. Further, in assay [11], the inhibition entry is “inactive”.

These data come from ChEMBL document CHEMBL5705888, “Substrate specificity and inhibitors of LRRK2, a protein kinase mutated in Parkinson's disease” (Biochem J, 2009).
